Source: PubChem BioAssay (Broad Institute)
Ecoli rRNA inh = selective bacterial rRNA inhibition in E. coli; E. coli WT GFP vs humanized-ribosome RFP mutants, fluorescence, 24 h; stronger effect = lower value; DMSO median 0, no signal -100; GFP signal change (wild-type ribosome), % (test concentration not listed); 350,000 compounds, 1.6% hits; AID 720706;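 active = significant combined selectivity score with lowered wild-type GFP, culture density cut under 30%, mutant RFP and density less affected; inactive = any of these conditions unmet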
Cneo AK release = Cryptococcus neoformans lysis via adenylate kinase release; C. neoformans lysis, adenylate kinase release luminescence, 4 h; normalised: neutral wells 0, clomiphene wells 100; 360,000 compounds, 0.2% hits; lysis activity, % at 15 µM;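 active = mean lysis activity across replicates of at least 80%, whatever share of replicates individually reach that level; inactive = mean lysis activity below 80%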
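Assay system: C. neoformans cells. Amount: yeast cell density of 5 × 10^6 cells/mL. Technique: AK luminescence. Buffer or medium: YPD. Times: static 4 h at 37 °C with compound, 1 h detection. Dosing: single-point compound dose. Read-out: lysis from increased AK signal.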
Env fusion inh = HIV envelope-mediated fusion inhibition. HeLa-JRFL Env/CEM21 cell fusion, luciferase. inhibition, % at 12.3 µM. 360,000 compounds, 1.1% hits;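 active = mean replicate inhibition score of at least 50 and every replicate individually at or above 50; inconclusive = only one of the two criteria met; inactive = mean below 50 and not all replicates reaching 50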;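 also: 0% = plate neutral controls and 100% = maraviroc near 300 nM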
miR-122 sensor = miR-122 inhibition in Huh7 cells; 340,000 compounds, 0.3% hits; Huh7 miR-122 Renilla luciferase sensor, 48 h; neutral wells = 0, positive control = 100; activation (reporter increase), % at 12.5 µM;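 active = mean replicate activation score at least 90 and every replicate individually at or above 90; inconclusive = only one of the two criteria met; inactive = neither criterion met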;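 also: higher luciferase means less miR-122 activity so hits act as miR-122 inhibitors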
GSIS activator = primary screen for activators of insulin secretion dependent on glucose, INS-1E cells, GLuc reporter luminescence | AID 743287 | 370,000 compounds, 0.61% hits | activation, % at 16.6 µM | INS-1E GLuc reporter insulin secretion, 2-3 h;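 active = lowest replicate activation of at least 40%, so every replicate reaches that level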;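 also: 0% = median of neutral control wells and 100% = median of IBMX positive control wells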
CFTR F508del cor = correctors of CFTR F508del function in bronchial epithelial cells | CFBE cells, YFP halide quenching; stimulated with forskolin plus potentiator P3; % fluorescence drop versus neutral controls | activity (quench increase), % at 7.58 µM | 350,000 compounds, 0.36% hits;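 active = mean added fluorescence quench of at least 8% versus neutral control, with both replicates also reaching 8%; inconclusive = only one of the mean or replicate conditions met; inactive = mean below 8% and not both replicates reaching 8%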;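 also: cells transiently co-express mutant CFTR-F508del with the halide-sensitive YFP; corrector assay measuring rescue of mutant channel to the surface after 24 h compound exposure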
AID977621 = wild-type E. coli growth inhibition versus H69 humanized strain – H69 mutant RFP, wild-type GFP, cherry-pick, dose response; shares compounds with Ecoli rRNA inh; fluorescence, 24 h; activity change, negative = inhibition at 50 µM; 1,900 tested, under 10 active;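 active = Wild-type ribosome reporter drop at least double the humanized mutant ribosome reporter drop, growth loss under a set limit; inconclusive = no clear call, values can overlap the other calls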;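 also: wild-type GFP and H69 mutant RFP strains grown together 50/50 in each well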
AID977628 = growth of wild-type and h24-humanized E. coli strains – h24 mutant RFP vs wild-type GFP, cherry-pick, dose response | shares compounds with Ecoli rRNA inh | E. coli WT GFP strain growth, fluorescence, 24 h | activity change, negative = inhibition at 50 µM | 1,900 tested, under 10 active | AID 977628;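 active = compound lowering the normal-ribosome reporter at least twice as much as the humanized-ribosome reporter, growth loss under a set limit; inconclusive = no clear call, values can overlap the other calls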;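 also: wild-type GFP and h24 humanized RFP strains co-cultured 1 to 1 per well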
The depositor's hits bear a star; [ ] = remark or other dose. Rows were chosen to be rich in hits. Some 3.1% of all compounds tested hit in one or more screens of this group.

COc1ccc(-c2nc3ccc(Cl)cn3c2Cc2cccc(F)c2)cc1OC was read as Ecoli rRNA inh -21*, Cneo AK release 2, Env fusion inh 15, miR-122 sensor 3, GSIS activator -9, CFTR F508del cor -1 and AID977621 inconclusive.
For C[C@H](CO)N1C[C@H](C)[C@H](CN(C)Cc2ccccc2)Oc2ccc(NC(=O)CCN3CCOCC3)cc2CC1=O the results were Ecoli rRNA inh -3, Cneo AK release -4, Env fusion inh 2[16.7 µM], miR-122 sensor -2[16.7 µM], GSIS activator 8 and CFTR F508del cor -2.
Screening N#Cc1ccc(C(=O)Nc2ccn(-c3ccccc3)n2)cc1 returned Ecoli rRNA inh -14*, Env fusion inh 15, GSIS activator -2, CFTR F508del cor 0 and AID977621 -8.6.
For O=C(N1CCCCC1)C1(c2ccccc2)CCCCC1 the results were Ecoli rRNA inh 1, Cneo AK release 0, Env fusion inh 13, miR-122 sensor -1 and CFTR F508del cor 0.
Screening COc1ccc(NC(=O)Nc2ccc3c(c2)C(=O)N([C@H](C)CO)C[C@H](C)[C@@H](CN(C)C(=O)Nc2cccc4ccccc24)OCCCC[C@@H](C)O3)cc1 returned Ecoli rRNA inh 3, Cneo AK release -1, Env fusion inh -23[16.7 µM], miR-122 sensor 4[16.7 µM], GSIS activator 18 and CFTR F508del cor 1.
CC(=O)Nc1ccc2c(c1)C(=O)N(C)C[C@@H](C)[C@@H](CN(C)C(=O)NC(C)C)O2 was read as Ecoli rRNA inh -1 and GSIS activator 3.
`COc1cccc(CN(C)Cc2nc(Cc3ccccc3Cl)no2)c1` gave Ecoli rRNA inh -26*, Env fusion inh 1, GSIS activator -4, CFTR F508del cor 2, AID977621 -17 and AID977628 inconclusive.
C[C@@H]1CN([C@@H](C)CO)C(=O)c2cc(NC(=O)Nc3ccc(C(F)(F)F)cc3)ccc2O[C@H]1CN(C)S(=O)(=O)c1cccs1 was read as Ecoli rRNA inh -1, Env fusion inh inconclusive, miR-122 sensor 6[16.7 µM], GSIS activator -10 and CFTR F508del cor -3.
`O=C(Nc1ccccc1)N1C[C@H]2[C@@H](c3ccccc31)[C@@H](CO)N2C(=O)c1ccncc1` gave Ecoli rRNA inh 3, Cneo AK release -4, miR-122 sensor 17[16.7 µM], GSIS activator 9 and CFTR F508del cor -2.
`O=[N+]([O-])c1ccccc1Oc1ccc(Cl)c2cccnc12` gave Ecoli rRNA inh -29*, Env fusion inh -4, GSIS activator 42, CFTR F508del cor -1 and AID977621 -14.
For O=C(c1ccc(-n2cccn2)cc1)N1CCc2ccccc2C1 the results were Ecoli rRNA inh -27*, Cneo AK release -3, Env fusion inh -10, miR-122 sensor 0, GSIS activator 8, CFTR F508del cor -1, AID977621 -5.9 and AID977628 inconclusive.
`O=C(C[C@@H]1CC[C@@H]2[C@H](COC[C@H](O)CN2C(=O)Nc2ccc(Cl)cc2)O1)N1CCCCC1` gave Ecoli rRNA inh -22*, Cneo AK release -8, miR-122 sensor -5[16.7 µM], GSIS activator -10, CFTR F508del cor 1 and AID977628 inconclusive.
